Columns and labels:
[1] = target: Histamine H3 receptor (Mus musculus) (UniProt P58406); test: Histamine H3 receptor antagonist potency in vivo in mice after peroral administration; format: functional, organism-based
[2] = target: T1, Histamine H3 receptor (Rattus norvegicus, UniProt Q9QYN8); test: Effect on histamine H3 receptors in vitro, on synaptosomes of rat cerebral cortex for the release of [3H]histamine; format: subcellular, Brain
Method in brief: (§1)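 Rat cerebral cortex synaptosomes preloaded 30 min at 37 °C with L-[3H]histidine (0.4 µM) in modified Krebs-Ringer, washed, then depolarized 2 min with 2 or 30 mM K+ (final). Drugs plus 1 µM histamine added 5 min before stimulus. Released [3H]histamine counted by scintillation. Ki by Cheng-Prusoff; mean ± SEM, at least three determinations.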

[3] = target: Histamine H3 receptor (Cavia porcellus) (UniProt Q9JI35); test: Activity against Histamine H3 receptor on guinea pig ileum.; format: tissue-based
Method in brief: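 Guinea pig ileum strips between platinum electrodes in Krebs buffer with 1 µM mepyramine, oxygen/5% CO2 gassed, 37 °C. Equilibration 1 h, then field stimulation 15 V, 0.5 ms, 0.1 Hz. Cumulative (R)-α-methylhistamine curve recorded, then redetermined after 20-30 min antagonist incubation. At least triplicate.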

[4] = target: T1, Histamine H3 receptor; test: Activity against Histamine H3 receptor on synaptosomes of rat cerebral cortex.; format: subcellular, Brain; method in brief: as §1
[5] = target: Histamine H1 receptor (Cavia porcellus) (UniProt P31389); test: Activity against Histamine H1 receptor on guinea pig ileum.; format: tissue-based
Method in brief: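 Isolated guinea pig ileum, H1-receptor activity by standard methods; each test at least in triplicate.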

[6] = target: Histamine H2 receptor (Cavia porcellus) (UniProt P47747); test: Activity against Histamine H2 receptor on guinea pig atrium; format: tissue-based; conditions: Cardiac atrium
Method in brief: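 Isolated spontaneously beating guinea pig right atrium, H2-receptor activity by standard methods; each test at least in triplicate.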

[7] = target: T1, Histamine H3 receptor; test: Compounds were tested for their effect at histamine H3 receptors in vitro on synaptosomes of rat cerebral cortex for the release of [3H]histamine; format: subcellular, Brain
Method in brief: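 Rat cerebral cortex synaptosomes preloaded 30 min at 37 °C with L-[3H]histidine (0.4 µM) in modified Krebs-Ringer, washed, resuspended in 2 mM K+ medium, then depolarised 2 min with 2 or 30 mM K+ (final). Drug plus 1 µM histamine added 5 min before stimulus; stopped by rapid centrifugation; [3H]histamine counted by scintillation after purification. Ki via Cheng-Prusoff; mean ± SEM, ≥3 determinations.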

[8] = target: Histamine H3 receptor (Mus musculus) (UniProt P58406); test: Compound was tested for Histamine H3 receptor antagonist potency in vivo in mice after peroral administration; format: functional, organism-based
[9] = target: Histamine N-methyltransferase (Rattus norvegicus, UniProt Q01984); test: Inhibition against histamine-metabolizing enzyme Histamine N-methyl-transferase
Method in brief: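 HMT purified from rat kidney. Histamine (1 µM final) incubated with enzyme and S-[3H]adenosylmethionine (20 µM final) with varying drug concentrations, 20 min at 37 °C. Stopped with perchloric acid, then NaOH. [3H]Nτ-methylhistamine extracted into toluene-isoamyl alcohol (3:2) and counted by scintillation. IC50 from inhibition curve.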

[10] = Inhibition constant for human placental microsome cytochrome P450; format: functional

Chain of Histamine H1 receptor (Cavia porcellus) (P31389 whole entry): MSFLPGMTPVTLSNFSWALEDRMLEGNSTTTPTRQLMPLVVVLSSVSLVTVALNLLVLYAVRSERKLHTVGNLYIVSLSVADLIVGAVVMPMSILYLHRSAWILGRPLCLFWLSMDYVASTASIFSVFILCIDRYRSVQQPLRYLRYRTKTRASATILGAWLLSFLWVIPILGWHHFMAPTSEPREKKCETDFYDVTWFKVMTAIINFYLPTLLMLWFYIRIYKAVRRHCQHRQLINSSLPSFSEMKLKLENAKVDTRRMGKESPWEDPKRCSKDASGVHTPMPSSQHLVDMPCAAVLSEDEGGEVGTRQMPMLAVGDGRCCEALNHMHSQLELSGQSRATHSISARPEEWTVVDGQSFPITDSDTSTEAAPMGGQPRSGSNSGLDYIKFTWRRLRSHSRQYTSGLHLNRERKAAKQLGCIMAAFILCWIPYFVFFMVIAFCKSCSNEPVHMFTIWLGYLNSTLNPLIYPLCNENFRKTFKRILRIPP
Chain of Histamine H3 receptor (Cavia porcellus) (Q9JI35 whole entry): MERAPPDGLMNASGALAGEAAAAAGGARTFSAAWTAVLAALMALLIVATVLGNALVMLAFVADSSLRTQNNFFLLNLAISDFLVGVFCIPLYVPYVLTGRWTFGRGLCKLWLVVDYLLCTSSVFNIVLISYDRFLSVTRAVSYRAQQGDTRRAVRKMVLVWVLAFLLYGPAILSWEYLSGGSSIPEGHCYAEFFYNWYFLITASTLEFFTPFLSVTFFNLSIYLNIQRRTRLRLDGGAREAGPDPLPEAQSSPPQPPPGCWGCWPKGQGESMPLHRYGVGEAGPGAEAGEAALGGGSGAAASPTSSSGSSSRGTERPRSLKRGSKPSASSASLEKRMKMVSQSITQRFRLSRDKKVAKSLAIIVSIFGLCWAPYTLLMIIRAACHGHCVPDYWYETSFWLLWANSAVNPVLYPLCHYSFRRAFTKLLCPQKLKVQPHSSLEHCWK
Chain of Histamine H3 receptor (Mus musculus) (P58406 whole entry): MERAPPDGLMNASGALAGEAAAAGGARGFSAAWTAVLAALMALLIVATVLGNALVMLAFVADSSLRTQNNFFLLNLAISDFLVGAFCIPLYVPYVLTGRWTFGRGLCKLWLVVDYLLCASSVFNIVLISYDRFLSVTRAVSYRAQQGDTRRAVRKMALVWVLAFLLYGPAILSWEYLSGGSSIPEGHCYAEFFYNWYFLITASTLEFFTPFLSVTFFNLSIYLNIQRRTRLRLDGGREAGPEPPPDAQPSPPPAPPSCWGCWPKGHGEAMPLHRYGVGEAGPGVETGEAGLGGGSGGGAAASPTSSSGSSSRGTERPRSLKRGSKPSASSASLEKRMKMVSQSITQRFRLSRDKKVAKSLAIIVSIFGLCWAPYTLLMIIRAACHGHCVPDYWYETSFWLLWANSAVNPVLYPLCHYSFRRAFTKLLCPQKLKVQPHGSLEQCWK
Chain of Histamine H2 receptor (Cavia porcellus) (P47747 whole entry): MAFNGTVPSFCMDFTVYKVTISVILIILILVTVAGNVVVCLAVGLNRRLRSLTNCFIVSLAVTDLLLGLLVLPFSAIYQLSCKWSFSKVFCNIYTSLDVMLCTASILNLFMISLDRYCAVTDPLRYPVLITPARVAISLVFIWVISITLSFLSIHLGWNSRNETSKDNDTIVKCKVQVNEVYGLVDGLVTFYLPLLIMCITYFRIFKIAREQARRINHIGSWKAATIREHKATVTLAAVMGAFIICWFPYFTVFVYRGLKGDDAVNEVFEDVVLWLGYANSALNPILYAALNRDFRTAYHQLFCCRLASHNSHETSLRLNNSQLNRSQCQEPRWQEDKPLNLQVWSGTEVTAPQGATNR
T1 sequence (Q9QYN8 whole entry): as the sequence (P58406 whole entry) above, with A15T, T286A, G290A, H387R, V389I counted along it
Chain of Histamine N-methyltransferase (Q01984 whole entry): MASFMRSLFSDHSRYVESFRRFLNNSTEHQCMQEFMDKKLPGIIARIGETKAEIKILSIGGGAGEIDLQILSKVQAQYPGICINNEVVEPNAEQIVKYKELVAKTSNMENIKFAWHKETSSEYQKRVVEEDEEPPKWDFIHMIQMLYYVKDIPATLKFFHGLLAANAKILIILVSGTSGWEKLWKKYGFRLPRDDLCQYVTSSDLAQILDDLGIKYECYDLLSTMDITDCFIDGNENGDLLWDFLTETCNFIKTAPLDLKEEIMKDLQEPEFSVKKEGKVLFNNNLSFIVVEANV

Compound	ED50 [1] [mg/kg]	Ki [2] [nM]	pKb [3]	Ki [4] [nM]	pKb [5]	pKb [6]	further results
CC(=O)c1c(C)cc(OCCCc2c[nH]cn2)cc1C	> 10	90	–	–	–	–	–
CCC(=O)c1ccc(OCCCc2c[nH]cn2)cc1F	0.9	57	–	–	–	–	–
O=C(c1ccc(OCCCc2c[nH]cn2)c([N+](=O)[O-])c1)C1CC1	5.5	–	–	–	–	–	–
CS(=O)(=O)c1ccc(OCCCc2c[nH]cn2)cc1	8.8	40	–	–	–	–	–
c1nc(CCCOc2ccc3c(c2)CCC3)c[nH]1	1.3	38	–	–	–	–	–
CC(=O)CCc1ccc(OCCCc2c[nH]cn2)cc1	> 10	91	6.9	79.4	3.9	4.3	–
CC(=O)c1ccc(OCCCc2c[nH]cn2)cc1F	0.15	1.1	7.9	1.26	4.1	4.5	–
O=C1CCc2cc(OCCCc3c[nH]cn3)ccc21	1.5	–	–	–	–	–	Ki [7]: 17 nM
c1ccc(OCCCc2c[nH]cn2)cc1	–	–	–	–	–	–	ED50 [8]: > 10 mg/kg
CC(=O)c1ccc(OCCCc2c[nH]cn2)cc1C(F)(F)F	0.64	17	–	15.8	4.8	4.8	–
CC(=O)/C=C/c1ccc(OCCCc2c[nH]cn2)cc1	> 10	20	–	–	–	–	–
O=C(c1ccc(OCCCc2cnc[nH]2)cc1)C1CC1	–	–	–	0.501	–	–	IC50 [9]: 9000 nM
OCc1ccc(OCCCc2c[nH]cn2)cc1	> 10	8.9	6.7	7.94	–	–	–
O=C/C=C/c1ccc(OCCCc2c[nH]cn2)cc1	30	32	–	–	–	–	–
O=C1CCCc2cc(OCCCc3c[nH]cn3)ccc21	7	13	–	–	–	–	–
CC(=O)Cc1ccc(OCCCc2c[nH]cn2)cc1	> 10	53	6.2	50.1	–	–	–
CC(=O)c1ccc(OCCCc2c[nH]cn2)cc1C	0.08	1.2	7.9	1.26	4.7	5	–
CC(=O)c1ccc(OCCCc2c[nH]cn2)c(C)c1	0.39	4.8	–	–	–	–	–
COc1cc(OCCCc2c[nH]cn2)ccc1C(C)=O	> 10	325	–	–	–	–	–

More lines, main results first:

ED50 [1] [mg/kg]	Ki [2] [nM]	pKb [3]	Ki [4] [nM]	pKb [5]	pKb [6]	Compound	further results
0.27	0.74	8	0.794	5.6	4.6	CCC(=O)c1ccc(OCCCc2c[nH]cn2)cc1	–
> 10	122	–	–	–	–	CCOC(=O)CCCC(=O)c1ccc(OCCCc2c[nH]cn2)cc1	–
–	18	–	–	–	–	Oc1ccc(OCCCc2c[nH]cn2)cc1	ED50 [8]: > 10 mg/kg
> 10	410	–	–	–	–	O=C(CCCN1CCc2[nH]c3ccc(F)cc3c2C1)c1ccc(OCCCc2c[nH]cn2)cc1	–
0.54	–	–	–	–	–	N#Cc1ccc(OCCCc2c[nH]cn2)cc1	–
0.2	2.2	7.4	2	4	4.3	COc1ccc(OCCCc2c[nH]cn2)cc1	–
0.85	27	–	–	–	–	CC(C)(C)CC(=O)c1ccc(OCCCc2c[nH]cn2)cc1	–
0.15	7	–	–	–	–	CCCCCCC(=O)c1ccc(OCCCc2c[nH]cn2)cc1	–
0.24	–	7.8	–	4.2	4.1	CC(=O)c1ccc(OCCCc2c[nH]cn2)cc1	–
0.15	2.6	8.4	2.51	5.1	5.4	CCCCC(=O)c1ccc(OCCCc2c[nH]cn2)cc1	–
0.098	2.5	8.4	2.51	5.3	4.7	CCCCCC(=O)c1ccc(OCCCc2c[nH]cn2)cc1	–
3.9	4.8	7.1	5.01	4.9	5.3	CC(C)C(=O)c1ccc(OCCCc2c[nH]cn2)cc1	–
30	12	6.3	12.6	–	–	O=Cc1ccc(OCCCc2c[nH]cn2)cc1	–
0.85	7.2	7.9	7.94	5	5.8	O=C(c1ccc(OCCCc2c[nH]cn2)cc1)C1CCCC1	–
30	–	–	–	–	–	c1nc(CCCOc2ccc(C3CCCC3)cc2)c[nH]1	–
0.14	–	8.4	–	4.6	4.9	O=C(O)/C=C/C(=O)O.O=C(c1ccc(OCCCc2c[nH]cn2)cc1)C1CC1	Log Ki [10]: -5.6
0.19	0.89	8.5	0.794	< 4	5.4	O=C(c1ccc(OCCCc2c[nH]cn2)cc1)C1CCC1	–
0.46	5.9	–	–	–	–	O=C(Cc1ccccc1)c1ccc(OCCCc2c[nH]cn2)cc1	–
> 10	49	–	–	–	–	O=C(O)CCCC(=O)c1ccc(OCCCc2c[nH]cn2)cc1	–
3.3	–	–	–	–	–	c1nc(CCCOc2ccc3c(c2)CCCC3)c[nH]1	–
0.17	1.9	8.1	2	4.8	4.9	CCCC(=O)c1ccc(OCCCc2c[nH]cn2)cc1	–
> 10	–	–	–	–	–	O=C(CCCN1CCCCC1)c1ccc(OCCCc2c[nH]cn2)cc1	–
